Calls of active or inactive are those of the source. The calls are words filed in the database; no cut-off is given here.
How the values were obtained:
[1] = test system: Cellular tumor antigen p53 (Homo sapiens), P04637 [Y220C]; experiment: Activation of p53 Y220C mutant in human HuH7 cells assessed as increase in BBC3 mRNA level at 30 uM after 18 hrs by RT-PCR method; assay type: cell-based
Method in brief: (§1)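 Real-time PCR. Cells were treated for 18 h, with 0.5% DMSO in both compound and control samples. Relative mRNA levels were quantified by the ΔΔCt method as fold-change against the untreated sample. Each sample was measured in triplicate, and data are given as mean ± SEM with an unpaired t-test.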

[2] = biological target: T1, Cellular tumor antigen p53 (Homo sapiens, UniProt P04637); experiment: Activation of p53 in human NUGC4 cells assessed as change in ESR1 mRNA level at 60 uM after 18 hrs by RT-PCR method relative to control; assay type: cell-based; conditions: read-out: FC
Method in brief: (§2)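 p53 signaling qPCR array of 84 p53-pathway genes. Cells were treated in 6-well plates for 18 h with 0.5% DMSO in compound and control samples. Total RNA was extracted and fold-changes were obtained by the ΔΔCt method against untreated control, with β2-microglobulin (B2M) as housekeeping gene. Two independent biological replicates per cell line.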

[3] = biological target: T1, Cellular tumor antigen p53; experiment: Activation of p53 in human NUGC4 cells assessed as change in E2F1 mRNA level at 60 uM after 18 hrs by RT-PCR method relative to control; assay type: cell-based; conditions: read-out: FC; method in brief: as §2
[4] = test system: Cellular tumor antigen p53 (Homo sapiens), P04637 [Y220C]; experiment: Activation of p53 Y220C mutant in human HuH7 cells assessed as increase in Bax mRNA level at 30 uM after 18 hrs by RT-PCR method; assay type: cell-based; method in brief: as §1
[5] = biological target: T1, Cellular tumor antigen p53; experiment: Activation of p53 in human NUGC4 cells assessed as change in CCNE1 mRNA level at 60 uM after 18 hrs by RT-PCR method relative to control; assay type: cell-based; conditions: read-out: FC; method in brief: as §2
[6] = test system: Cellular tumor antigen p53 (Homo sapiens), P04637 [Y220C]; experiment: Activation of p53 Y220C mutant in human NUGC3 cells assessed as change in SIRT1 mRNA level at 60 uM after 18 hrs by RT-PCR method relative to control; assay type: cell-based
Method in brief: (§3)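 p53 signalling qPCR array covering 84 p53 pathway genes. Cells were exposed for 18 h, and compound and control wells both held 0.5% DMSO. Total RNA was extracted and purified. Fold-changes were calculated by the ΔΔCt method against the untreated sample, with β2-microglobulin (B2M) as the housekeeping gene. Each cell line was run in two independent biological replicates.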

[7] = test system: Huh-7; experiment: Upregulation of p21 mRNA level in p53 Y220C mutant knockout human HuH7 cells at 30 uM after 18 hrs by RT-PCR method; assay type: functional, cell-based
[8] = biological target: T1, Cellular tumor antigen p53; experiment: Activation of p53 in human NUGC4 cells assessed as change in PPM1D mRNA level at 60 uM after 18 hrs by RT-PCR method relative to control; assay type: cell-based; conditions: read-out: FC
[9] = test system: Cellular tumor antigen p53 (Homo sapiens), P04637 [Y220C]; experiment: Activation of p53 Y220C mutant in human NUGC3 cells assessed as change in MCL1 mRNA level at 60 uM after 18 hrs by RT-PCR method relative to control; assay type: cell-based; method in brief: as §3
[10] = test system: Cellular tumor antigen p53 (Homo sapiens), P04637 [Y220C]; experiment: Activation of p53 Y220C mutant in human NUGC3 cells assessed as change in FADD mRNA level at 60 uM after 18 hrs by RT-PCR method relative to control; assay type: cell-based
Method in brief: (§4)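 p53 signalling qPCR array covering 84 genes. Cells were exposed for 18 h, with 0.5% DMSO in both compound and control samples. Total RNA was extracted and purified. Fold-changes were calculated by ΔΔCt using β2-microglobulin (B2M) as the housekeeping gene. Two independent biological replicates were run per cell line.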

[11] = test system: Huh-7; experiment: Upregulation of MDM2 mRNA level in p53 Y220C mutant knockout human HuH7 cells at 30 uM after 18 hrs by RT-PCR method; assay type: functional, cell-based
[12] = biological target: T1, Cellular tumor antigen p53; experiment: Activation of p53 in human NUGC4 cells assessed as change in TSC1 mRNA level at 60 uM after 18 hrs by RT-PCR method relative to control; assay type: cell-based; conditions: read-out: FC
[13] = biological target: T1, Cellular tumor antigen p53; experiment: Activation of p53 in human NUGC4 cells assessed as change in FAS mRNA level at 60 uM after 18 hrs by RT-PCR method relative to control; assay type: cell-based; conditions: read-out: FC; method in brief: as §2
[14] = test system: Cellular tumor antigen p53 (Homo sapiens), P04637 [Y220C]; experiment: Activation of p53 Y220C mutant in human NUGC3 cells assessed as change in EGFR mRNA level at 60 uM after 18 hrs by RT-PCR method relative to control; assay type: cell-based; method in brief: as §4
[15] = test system: Cellular tumor antigen p53 (Homo sapiens), P04637 [Y220C]; experiment: Activation of p53 Y220C mutant in human NUGC3 cells assessed as change in BTG2 mRNA level at 60 uM after 18 hrs by RT-PCR method relative to control; assay type: cell-based; method in brief: as §4
[16] = test system: Cellular tumor antigen p53 (Homo sapiens), P04637 [Y220C]; experiment: Activation of p53 Y220C mutant in human NUGC3 cells assessed as change in FAS mRNA level at 60 uM after 18 hrs by RT-PCR method relative to control; assay type: cell-based; method in brief: as §4
[17] = biological target: T1, Cellular tumor antigen p53; experiment: Activation of p53 in human NUGC4 cells assessed as change in PTEN mRNA level at 60 uM after 18 hrs by RT-PCR method relative to control; assay type: cell-based; conditions: read-out: FC
[18] = test system: Cellular tumor antigen p53 (Homo sapiens), P04637 [Y220C]; experiment: Activation of p53 Y220C mutant in human NUGC3 cells assessed as change in E2F3 mRNA level at 60 uM after 18 hrs by RT-PCR method relative to control; assay type: cell-based; method in brief: as §4
[19] = test system: Cellular tumor antigen p53 (Homo sapiens), P04637 [Y220C]; experiment: Activation of p53 Y220C mutant in human HuH7 cells assessed as increase in p21 mRNA level at 30 uM after 18 hrs by RT-PCR method; assay type: cell-based; method in brief: as §1
[20] = test system: Cellular tumor antigen p53 (Homo sapiens), P04637 [Y220C]; experiment: Activation of p53 Y220C mutant in human NUGC3 cells assessed as change in CDKN1A mRNA level at 60 uM after 18 hrs by RT-PCR method relative to control; assay type: cell-based; method in brief: as §4
[21] = test system: Cellular tumor antigen p53 (Homo sapiens), P04637 [Y220C]; experiment: Activation of p53 Y220C mutant in human NUGC3 cells assessed as change in DNMT1 mRNA level at 60 uM after 18 hrs by RT-PCR method relative to control; assay type: cell-based; method in brief: as §4
[22] = biological target: T1, Cellular tumor antigen p53; experiment: Activation of p53 in human NUGC4 cells assessed as change in BAI1 mRNA level at 60 uM after 18 hrs by RT-PCR method relative to control; assay type: cell-based; conditions: read-out: FC; method in brief: as §3
[23] = test system: Cellular tumor antigen p53 (Homo sapiens), P04637 [Y220C]; experiment: Activation of p53 Y220C mutant in human NUGC3 cells assessed as change in CDKN2A mRNA level at 60 uM after 18 hrs by RT-PCR method relative to control; assay type: cell-based; method in brief: as §4
[24] = biological target: T1, Cellular tumor antigen p53; experiment: Activation of p53 in human NUGC4 cells assessed as change in EGR1 mRNA level at 60 uM after 18 hrs by RT-PCR method relative to control; assay type: cell-based; conditions: read-out: FC; method in brief: as §2
[25] = test system: Cellular tumor antigen p53 (Homo sapiens), P04637 [Y220C]; experiment: Activation of p53 Y220C mutant in human NUGC3 cells assessed as change in TSC1 mRNA level at 60 uM after 18 hrs by RT-PCR method relative to control; assay type: cell-based; method in brief: as §3
[26] = biological target: T1, Cellular tumor antigen p53; experiment: Activation of p53 in human NUGC4 cells assessed as change in HDAC1 mRNA level at 60 uM after 18 hrs by RT-PCR method relative to control; assay type: cell-based; conditions: read-out: FC; method in brief: as §2
[27] = biological target: T1, Cellular tumor antigen p53; experiment: Activation of p53 in human NUGC4 cells assessed as change in ADGRB1 mRNA level at 60 uM after 18 hrs by RT-PCR method relative to control; assay type: cell-based; conditions: read-out: FC; method in brief: as §3
[28] = biological target: T1, Cellular tumor antigen p53; experiment: Activation of p53 in human NUGC4 cells assessed as change in RB1 mRNA level at 60 uM after 18 hrs by RT-PCR method relative to control; assay type: cell-based; conditions: read-out: FC

CCNC(=O)c1c(O)c(I)c(-n2cccc2)c2sc(N(CC)CC)nc12
Activity [1]: Active | fold induction at 60 µM [2]: 8.1 | fold induction at 60 µM [3]: 0.5 | Activity [4]: Active | fold induction at 60 µM [5]: 0.5 | fold change (FC) [6]: 1.7 | Activity [7]: inactive | fold induction at 60 µM [8]: 0.9 | fold change (FC) [9]: 1.7 | fold change (FC) [10]: 0.4 | Activity [11]: inactive | fold induction at 60 µM [12]: 1.1 | fold induction at 60 µM [13]: 1 | fold change (FC) [14]: 1 | fold change (FC) [15]: 1.9 | fold change (FC) [16]: 2.6 | fold induction at 60 µM [17]: 1 | fold change (FC) [18]: 1.3 | Activity [19]: Active | fold change (FC) [20]: 3.1 | fold change (FC) [21]: 1.2 | fold induction at 60 µM [22]: 2.9 | fold change (FC) [23]: 1.3 | fold induction at 60 µM [24]: 0.7 | fold change (FC) [25]: 1.3 | fold induction at 60 µM [26]: 0.8 | fold induction at 60 µM [27]: 2.9 | fold induction at 60 µM [28]: 0.8
